Assay outcomes as filed in PubChem.
An excerpt weighted towards active compounds, which were near 2.5% of everything screened.
HKDC1 inh: HKDC1 (human) hexokinase inhibition; AID 493160; 340,000 tested, 0.16% active; Q2TB90; recombinant HKDC1, G6PDH/diaphorase resazurin coupled fluorescence; inhibition, % at 20 µM;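 active = inhibition above about 35% when tested at 20 µM, limit read from the data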;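 note: plate controls were DMSO wells with enzyme for no effect and DMSO wells lacking enzyme for full effect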
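Material – in-house recombinant HK5 (HKDC1) enzyme · Quantity – HKDC1 at 5 µg/mL · Buffer or medium – pH 8.0 Tris buffer with 10 mM MgCl2 · Reagent – glucose with 1 mM ATP · Dosing – single 20 µM dose · Times – reaction time 90 min, room temperature, protected from light · Technique – resorufin fluorescence at 613 nm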
EP2 modulator: EP2 receptor (human) modulation. P43116. EP2-expressing cells, cAMP HTRF FRET, PGE2 co-stimulation. induction, % at 25 µM. 260,000 tested, 0.83% active;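 active = compounds whose cAMP rise, as percent of the full-agonist control response, exceeds 60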;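 note: rat C6 glioma line stably carrying human EP2 under a CMV promoter; the protocol text gives 20 µM as final concentration; 100% = response of wells given 1 µM PGE2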
Target sequence (P43116 whole entry, looked up): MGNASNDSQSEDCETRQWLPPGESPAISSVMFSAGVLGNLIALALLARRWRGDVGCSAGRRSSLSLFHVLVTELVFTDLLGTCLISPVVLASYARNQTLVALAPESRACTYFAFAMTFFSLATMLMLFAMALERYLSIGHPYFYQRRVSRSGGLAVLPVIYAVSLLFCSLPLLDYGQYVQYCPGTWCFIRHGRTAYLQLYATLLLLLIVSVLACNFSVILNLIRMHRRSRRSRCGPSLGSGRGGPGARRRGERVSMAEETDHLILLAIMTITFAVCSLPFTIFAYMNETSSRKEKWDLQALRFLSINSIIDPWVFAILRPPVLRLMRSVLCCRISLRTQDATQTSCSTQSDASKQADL
PHOSPHO1 inh: PHOSPHO1 (human) inhibition. Q8TCT1. AID 1565. recombinant PHOSPHO1, absorbance phosphatase assay. 290,000 tested, 1.1% active. inhibition, % at 13.3 µM; in the data active = inhibition above about 60%
Target sequence (Q8TCT1 whole entry, looked up): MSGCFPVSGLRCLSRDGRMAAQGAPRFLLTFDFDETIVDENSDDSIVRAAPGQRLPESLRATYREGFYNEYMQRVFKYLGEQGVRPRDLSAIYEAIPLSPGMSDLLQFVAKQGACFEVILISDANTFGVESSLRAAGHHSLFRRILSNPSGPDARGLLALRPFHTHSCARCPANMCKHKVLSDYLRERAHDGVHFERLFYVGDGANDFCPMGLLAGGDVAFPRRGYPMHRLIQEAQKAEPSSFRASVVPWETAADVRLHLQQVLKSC
PGE2 EP2 inh: inhibitors of human EP2 prostaglandin E2 receptor | AID 1422 | C6 glioma cells expressing human EP2, cAMP TR-FRET; cells stimulated with saturating PGE2 | P43116 | 260,000 tested, 0.52% active | inhibition, % at 25 µM;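 active = percent inhibition above 40 after rounding to a whole number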;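 note: rat C6 glioma host cells with rolipram phosphodiesterase inhibitor present; the protocol text gives 20 µM as final concentration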
PfG6PD inh: PfG6PD (Plasmodium falciparum) enzyme inhibition | PfGluPho enzyme, NADPH resazurin-diaphorase fluorescence | inhibition, % at 20 µM | 350,000 tested, 0.78% active | AID 504690;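 active = inhibition reaching at least a set limit at 20 µM in the primary screen, cut at about 59% in these data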;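 note: 0% = DMSO wells with substrate and 100% = DMSO wells lacking glucose-6-phosphate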
TbHK1 inh: T. brucei hexokinase 1 inhibition. recombinant TbHK1, G6PDH-coupled NADH A340. inhibition, % at 10 µM. 220,000 tested, 0.11% active. AID 1430;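 active = inhibition of 50% or more in the single-dose primary screen; inactive = inhibition below 50%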
EP2 cAMP induct: human EP2 receptor cAMP induction, negative in counter-screens; C6 glioma EP2 cells, cAMP HTRF induction; plus low (about EC15) PGE2 agonist; shares compounds with EP2 modulator; calls only at 20 µM (by protocol); 1,300 tested, 47% active;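 active = cAMP induction above 50% in the main assay while under 30% in all four parallel counter assays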;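 note: rat C6 glioma cells stably expressing human EP2 receptor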
* marks the source's active call; other numbers are inactive results.

`Cc1nc(NC(=O)c2ncoc2-c2cccs2)sc1C(C)(C)C` gave EP2 modulator -18.8.
`COc1cccc2c1C(=O)c1c(O)c3c(c(O)c1C2=O)C[C@@](O)(C(=O)CO)C[C@@H]3O[C@H]1C[C@H](N)[C@@H](O)[C@H](C)O1` gave HKDC1 inh 21.3, PGE2 EP2 inh 17.5 and PfG6PD inh 51.8.
`O=C(c1ccc(Cl)cc1)c1oc2ccccc2c1CS(=O)c1ccc(Cl)cc1` (stereo not given) gave HKDC1 inh -7.3, EP2 modulator 72.6*, PHOSPHO1 inh 107.0*, PGE2 EP2 inh 8.6, PfG6PD inh 32.7, TbHK1 inh 0.7 and EP2 cAMP induct active.
`CCOC(=O)Cc1csc(NC(=O)c2cc(=O)c3ccccc3o2)n1` gave HKDC1 inh 0.9, EP2 modulator 83.6*, PHOSPHO1 inh 29.2, PGE2 EP2 inh 9.2, PfG6PD inh 2.4, TbHK1 inh -20.1 and EP2 cAMP induct active.
`CCCSc1nc(N2CCOCC2)c2c(c1C#N)CCCC2` gave HKDC1 inh 4.5, EP2 modulator 65.8*, PHOSPHO1 inh -10.0, PGE2 EP2 inh 14.9, PfG6PD inh 5.6, TbHK1 inh -8.1 and EP2 cAMP induct active.
Screening CCC1CCc2c(sc3ncnc(N4CCOCC4)c23)C1 (stereo not given) returned HKDC1 inh 11.9, EP2 modulator 58.0, PHOSPHO1 inh 26.8, PGE2 EP2 inh 13.7, PfG6PD inh -15.6, TbHK1 inh -1.4 and EP2 cAMP induct active.
Screening COc1ccc(/C=C/C(=O)NCC2COc3ccccc3O2)cc1OC (stereo not given) returned HKDC1 inh 2.4, EP2 modulator -94.8, PHOSPHO1 inh 36.6, PGE2 EP2 inh 21.6, PfG6PD inh 0.2 and TbHK1 inh -15.2.
`Cn1ncc(Br)c1C(=O)Nc1ccc(F)cc1F` gave HKDC1 inh -0.7, EP2 modulator -9.2, PHOSPHO1 inh 15.0, PGE2 EP2 inh 10.5, PfG6PD inh -11.7 and TbHK1 inh -3.5.
For CC1=CC(C)(C)N(S(=O)(=O)c2ccc(F)cc2)c2ccc(C)cc21 the results were HKDC1 inh -2.4, EP2 modulator 72.4*, PHOSPHO1 inh 19.3, PGE2 EP2 inh 15.9, PfG6PD inh 16.9, TbHK1 inh 5.1 and EP2 cAMP induct active.
For Cc1ccc(S(=O)(=O)N(CC(=O)N=Nc2c(O)[nH]c3ccccc23)c2ccc(C)c(C)c2)cc1 the results were HKDC1 inh 1.2, EP2 modulator 67.3*, PHOSPHO1 inh 9.4, PGE2 EP2 inh 10.2, PfG6PD inh -10.4, TbHK1 inh 25.4 and EP2 cAMP induct active.
For CC(=O)Nc1cccc(N=Cc2c(C)c(C#N)c(=O)n(C)c2O)c1 the results were EP2 modulator 6.5 and PGE2 EP2 inh 16.7.
Screening COC(=O)c1sc2ncn(Cc3ccc(F)cc3)c(=O)c2c1C returned EP2 modulator -34.8 and PGE2 EP2 inh 8.0.
`COCCCn1c(-c2ccco2)nc2ccccc2c1=O` gave HKDC1 inh -0.6, EP2 modulator -11.1, PHOSPHO1 inh -6.8, PGE2 EP2 inh 7.4, PfG6PD inh -12.9 and TbHK1 inh -5.0.
C/C(=C\c1ccc(C(=O)O)cc1)c1ccc2c(c1)C(C)(C)CCC2(C)C was read as HKDC1 inh 8.2, EP2 modulator 53.0, PGE2 EP2 inh 17.5, PfG6PD inh -41.1 and EP2 cAMP induct active.
`Cc1cc(NC(=O)c2cc(-c3ccc(Cl)cc3Cl)on2)no1` gave EP2 modulator -4.4 and PGE2 EP2 inh 7.7.
Cc1cccc(-n2c(CCc3ccccc3)nnc2SCC(=O)c2ccccc2)c1 was read as HKDC1 inh 6.6, EP2 modulator 64.3*, PHOSPHO1 inh 16.0, PGE2 EP2 inh 8.4, PfG6PD inh 9.2, TbHK1 inh 4.1 and EP2 cAMP induct inactive.
`COc1ccccc1C(C(=O)NC(C)(C)C)N(C(=O)c1csnn1)C1CC1` (stereo not given) gave EP2 modulator -29.3 and PGE2 EP2 inh 9.2.
`CN(C)c1ccc(NC(=O)c2ccc([N+](=O)[O-])o2)cc1` gave EP2 modulator -103.8 and PGE2 EP2 inh 24.8.
Cc1ccc(-n2c(CNc3ccc(F)cc3)nnc2SCC(=O)O)cc1 was read as HKDC1 inh -0.3, EP2 modulator 38.9, PHOSPHO1 inh 11.7, PGE2 EP2 inh 12.9, PfG6PD inh -17.7 and TbHK1 inh -1.7.
For CCc1ccc2nc3c(c(C(=O)O)c2c1)CCC3 the results were HKDC1 inh -4.4, EP2 modulator 20.6, PHOSPHO1 inh 16.3, PGE2 EP2 inh 0.9, PfG6PD inh 5.4 and TbHK1 inh 0.9.
Screening COc1ccccc1C(NC(C)=O)c1cc(Cl)c2cccnc2c1O (stereo not given) returned HKDC1 inh -21.6, PHOSPHO1 inh 24.2 and PfG6PD inh 42.8.
Screening Cc1ccccc1NC1=C(C(=O)c2ccccc2)N(C)S(=O)(=O)c2ccccc21 returned HKDC1 inh 2.6, EP2 modulator 78.3*, PHOSPHO1 inh 42.0, PGE2 EP2 inh 11.7, PfG6PD inh -34.7, TbHK1 inh 2.5 and EP2 cAMP induct active.
CCCCOC(=O)Sc1nc2ccccc2o1 was read as HKDC1 inh 3.9, EP2 modulator 71.1*, PHOSPHO1 inh 93.5*, PGE2 EP2 inh 14.1, PfG6PD inh -6.3, TbHK1 inh 21.2 and EP2 cAMP induct inactive.
`Cc1cc(C(C)(C)C)oc1C(=O)OCC(=O)NC1CCCCC1` gave HKDC1 inh -11.1, EP2 modulator 6.6, PHOSPHO1 inh 21.9, PGE2 EP2 inh 6.7, PfG6PD inh -10.9 and TbHK1 inh -3.4.
`CC(=O)C1=C(O)C(=O)NC1c1ccc(C(C)C)cc1` (stereo not given) gave EP2 modulator 18.4 and PGE2 EP2 inh 11.5.
For COc1ccc(/C=C(/NC(=O)c2ccccc2)C(=O)N/N=C/c2cccs2)cc1OC the results were HKDC1 inh -2.4, EP2 modulator -8.1, PHOSPHO1 inh 15.9, PGE2 EP2 inh 6.5, PfG6PD inh 8.6 and TbHK1 inh -52.5.
Screening CCOC(=O)C1CCN(c2c(C(=O)c3ccccc3)cnc3ccc(Cl)cc23)CC1 returned HKDC1 inh -4.0, EP2 modulator 81.3*, PHOSPHO1 inh 28.5, PGE2 EP2 inh 8.9, PfG6PD inh 7.6, TbHK1 inh -4.6 and EP2 cAMP induct active.
CCc1cc2cc(C)cc(C)c2nc1SCC(=O)N1CCCC1 was read as HKDC1 inh 7.0, EP2 modulator 81.8*, PHOSPHO1 inh 8.2, PGE2 EP2 inh 8.7, PfG6PD inh -12.8, TbHK1 inh -0.3 and EP2 cAMP induct inactive.
COc1ccc2c(c1)c(=O)c(Br)c(C)n2Cc1ccccc1 was read as HKDC1 inh -3.0, EP2 modulator 68.2*, PHOSPHO1 inh -7.4, PGE2 EP2 inh -0.8, PfG6PD inh -12.0, TbHK1 inh 4.4 and EP2 cAMP induct active.
